Calls of active or inactive are those of the source. The calls are words filed in the database; no cut-off is given here.
Columns and labels:
SK-N-SH = assay: Cytotoxicity against human SK-N-SH cells assessed as cell survival at 100 uM incubated for 1 hr followed by compound washout measured up to 48 hrs by CCK-8 assay; assay type: cell-based
Method in brief: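 SK-N-SH cells seeded at 5×10^4 cells/mL (100 µL) in EMEM with 10% FBS and allowed to adhere 24 h. Exposed 1 h to 100 µM compound or DMSO control, washed twice, then allowed to recover 0, 24 or 48 h. Live cells measured by CCK-8 at A450. Survival = (sample − medium)/(control − medium) × 100.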

Escherichia coli [1] = assay: Antibacterial activity against Escherichia coli RP437 expressing red fluorescence protein assessed as inhibition of biofilm formation at 200 uM after 24 hrs by confocal laser scanning microscopic analysis; assay type: functional, organism-based
Method in brief: (§1)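 E. coli RP437 (pRSH103, red fluorescent; grown in LB with 10 µg/mL tetracycline) formed biofilms on 316 stainless-steel coupons with 200 µM compound or 0.4% DMSO control, static, 37 °C, 24 h. Coupons rinsed three times in 0.9% NaCl, then imaged by CLSM. COMSTAT gave biomass, mean thickness and surface area from z-stacks at four locations, normalized to the BF-free control. Four replicates.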

Escherichia coli [2] = assay: Antibacterial activity against Escherichia coli RP437 expressing red fluorescence protein assessed as inhibition of biofilm formation measured as reduction in biomass at 200 uM after 24 hrs by confocal laser scanning microscopic analysis; assay type: functional, organism-based; method in brief: as §1
[3] = Cytotoxicity against human SK-N-SH cells assessed as cell survival at 400 uM incubated for 1 hr followed by compound washout measured after 24 hrs by CCK-8 assay relative to control; assay type: cell-based; details: read-out: Survival
Method in brief: (§2)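 SK-N-SH cells were grown in EMEM with 10% FBS, penicillin/streptomycin and 2.0 mM L-glutamine at 37 °C, 5% CO2. Wells were seeded at 5×10^4 cells/mL and left 24 h to adhere. Cells were exposed for 1 h in fresh medium, with DMSO-matched controls, then washed twice. After 0, 24 or 48 h recovery, CCK-8 A450 was read. Survival = (sample−medium)/(control−medium)×100.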

[4] = molecular target: T1, HTH-type quorum-sensing regulator RhlR (Pseudomonas aeruginosa (strain ATCC 15692 / PAO1 / 1C / PRS 101 / LMG12228)) (UniProt P54292); assay: Agonist activity at RhlR in Pseudomonas aeruginosa PAO1 expressing RhlI assessed as effect on GFP production at 50 to 300 uM after 24 hrs by fluorescence assay relative to control
T1 sequence (whole entry): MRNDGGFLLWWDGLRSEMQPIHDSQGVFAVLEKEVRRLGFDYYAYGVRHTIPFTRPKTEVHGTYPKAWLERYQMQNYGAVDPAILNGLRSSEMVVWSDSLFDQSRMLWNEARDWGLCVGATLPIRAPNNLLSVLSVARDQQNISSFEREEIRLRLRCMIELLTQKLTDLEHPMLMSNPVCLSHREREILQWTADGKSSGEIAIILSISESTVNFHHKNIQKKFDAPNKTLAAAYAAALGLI
Method in brief: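 PAO1 (prhlI-LVAgfp) grown in M9 with 300 µg/mL carbenicillin to OD600 0.1, exposed to compound at 50, 150 or 300 µM for 24 h at 37 °C with shaking at 250 rpm. Fluorescence read at ex 500/em 540 nm, M9 background subtracted, divided by OD600 and normalized to the BF-free control. Four replicates.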

Escherichia coli [5] = assay: Antibacterial activity against Escherichia coli RP437 expressing red fluorescence protein assessed as inhibition of biofilm formation measured as reduction in surface area at 200 uM after 24 hrs by confocal laser scanning microscopic analysis; assay type: functional, organism-based; method in brief: as §1
Pseudomonas aeruginosa [6] = assay: Inhibition of quorum sensing system in Pseudomonas aeruginosa PAO-JP2 assessed as reduction of elastase B production at 300 uM after 24 hrs by congo-red staining-based assay relative to control
Method in brief: (§3)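 PAO-JP2 grown in PTSB at 37 °C, subcultured at OD600 0.05 with 5 µM 3-oxo-C12-HSL and 10 µM C4-HSL ± compound, shaken at 250 rpm for 24 h. Filtered supernatant (100 µL) incubated with Elastin-Congo red (4.5 mg in 900 µL Tris-HCl pH 7.2, 1 mM CaCl2) for 24 h at 37 °C, stopped with EDTA. A490 read minus bacteria-free blank, normalized to control. Four replicates.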

Pseudomonas aeruginosa [7] = assay: Toxicity in Pseudomonas aeruginosa PAO1 assessed as planktonic growth inhibition at 400 uM after 24 hrs; assay type: organism-based; details: in vivo
[8] = Cytotoxicity against human SK-N-SH cells assessed as cell survival at 400 uM incubated for 1 hr followed by compound washout measured after 48 hrs by CCK-8 assay relative to control; assay type: cell-based; details: read-out: Survival; method in brief: as §2
Pseudomonas aeruginosa [9] = assay: Antibacterial activity against Pseudomonas aeruginosa PAO1 expressing green fluorescence protein assessed as inhibition of biofilm formation measured as reduction in biomass at 400 uM after 24 hrs by confocal laser scanning microscopic analysis relative to control; assay type: functional; details: PAO1, 24 h
Pseudomonas aeruginosa [10] = assay: Antibacterial activity against Pseudomonas aeruginosa PAO1 expressing green fluorescence protein assessed as inhibition of biofilm formation measured as reduction in surface area at 400 uM after 24 hrs by confocal laser scanning microscopic analysis relative to control; assay type: functional, organism-based
[11] = molecular target: T2, Transcriptional activator protein LasR (Pseudomonas aeruginosa (strain ATCC 15692 / PAO1 / 1C / PRS 101 / LMG12228)) (UniProt P25084); assay: Antagonist activity at LasR in Pseudomonas aeruginosa PAO1 expressing LasI assessed as inhibition of GFP production at 300 uM after 24 hrs by fluorescence assay relative to control
T2 sequence (whole entry): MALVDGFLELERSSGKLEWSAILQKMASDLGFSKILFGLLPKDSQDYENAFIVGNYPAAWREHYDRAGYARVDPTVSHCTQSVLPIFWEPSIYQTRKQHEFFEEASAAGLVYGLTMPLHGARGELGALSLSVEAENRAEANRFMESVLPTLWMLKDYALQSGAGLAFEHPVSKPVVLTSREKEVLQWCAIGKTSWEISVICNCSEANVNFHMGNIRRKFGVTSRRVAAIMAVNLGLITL

Escherichia coli [12] = assay: Antibacterial activity against Escherichia coli RP437 expressing red fluorescence protein assessed as inhibition of biofilm formation measured as reduction in mean thickness of biofilm at 200 uM after 24 hrs by confocal laser scanning microscopic analysis; assay type: functional, organism-based; method in brief: as §1
Pseudomonas aeruginosa [13] = assay: Antibacterial activity against Pseudomonas aeruginosa PAO1 assessed as inhibition of biofilm formation incubated for 24 hrs followed by compound-washout measured after 30 mins by crystal-violet staining-based colorimetric assay; assay type: functional, organism-based
Method in brief: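 P. aeruginosa subcultured at OD600 0.1 in LB with compound (DMSO stock) in 96-well polystyrene plates, stationary, 37 °C, 24 h. Wells washed and dried 30 min, stained with 0.1% crystal violet for 30 min, washed, dye solubilized in 95% EtOH, A540 read. Values are (sample − medium)/(DMSO control − medium) × 100. Four replicates.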

[14] = Cytotoxicity against human SK-N-SH cells assessed as cell survival at 400 uM incubated for 1 hr followed by compound washout measured immediately by CCK-8 assay relative to control; assay type: cell-based; details: read-out: Survival; method in brief: as §2
[15] = molecular target: T2, Transcriptional activator protein LasR (Pseudomonas aeruginosa (strain ATCC 15692 / PAO1 / 1C / PRS 101 / LMG12228)); assay: Antagonist activity at LasR in Pseudomonas aeruginosa PAO1 expressing LasI assessed as inhibition of GFP production at 50 to 150 uM after 24 hrs by fluorescence assay
Pseudomonas aeruginosa [16] = assay: Antibacterial activity against Pseudomonas aeruginosa PAO1 expressing green fluorescence protein assessed as inhibition of biofilm formation at 400 uM after 24 hrs by confocal laser scanning microscopic analysis; assay type: functional, organism-based
Method in brief: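 PA01-GFP (pSMC2; grown in LB with 300 µg/mL carbenicillin) formed biofilms on stainless-steel coupons with 400 µM compound, static, 37 °C, 24 h. Coupons rinsed three times in 0.9% saline, then imaged by CLSM.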

Escherichia coli [17] = assay: Toxicity in Escherichia coli RP437 assessed as planktonic growth inhibition at 200 uM after 24 hrs; assay type: organism-based; details: in vivo
Method in brief: (§4)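 E. coli RP437 in LB at 37 °C, started at OD600 0.05 in 96-well plates with 200 µM compound (DMSO stock), shaken at 250 rpm. OD600 read at 0, 2, 4, 6, 8, 10, 12 and 24 h, normalized to the BF-free control. Six replicates.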

[18] = molecular target: T2, Transcriptional activator protein LasR (Pseudomonas aeruginosa (strain ATCC 15692 / PAO1 / 1C / PRS 101 / LMG12228)); assay: Antagonist activity at LasR in Pseudomonas aeruginosa PAO-JP2 expressing LasI assessed as inhibition of GFP production at 50 to 300 uM after 24 hrs by fluorescence assay in presence of 3-oxo-C12-HSL
Method in brief: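 PAO-JP2 (plasI-LVAgfp) grown in M9 with 300 µg/mL carbenicillin to OD600 0.1, given 1 µM 3-oxo-C12-HSL ± compound at varied concentrations, incubated 24 h at 37 °C with shaking at 250 rpm. GFP read at ex 500/em 540 nm, M9 background subtracted, divided by OD600 and normalized to the BF-free control. Four replicates.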

[19] = molecular target: T1, HTH-type quorum-sensing regulator RhlR (Pseudomonas aeruginosa (strain ATCC 15692 / PAO1 / 1C / PRS 101 / LMG12228)); assay: Agonist activity at RhlR in Pseudomonas aeruginosa PAO-JP2 expressing RhlI assessed as effect on GFP production at 50 to 300 uM after 24 hrs by fluorescence assay in presence of 3-oxo-C12-HSL and C4-HSL relative to control
Method in brief: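 PAO-JP2 (prhlI-LVAgfp) grown in M9 with 300 µg/mL carbenicillin to OD600 0.1, dosed with 1 µM 3-oxo-C12-HSL and 10 µM C4-HSL ± compound, shaken at 250 rpm and 37 °C for 24 h. GFP read at ex 500/em 540 nm, M9 background subtracted, divided by OD600 and normalized to the BF-free control. Four replicates.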

[20] = molecular target: T2, Transcriptional activator protein LasR (Pseudomonas aeruginosa (strain ATCC 15692 / PAO1 / 1C / PRS 101 / LMG12228)); assay: Antagonist activity at LasR in Pseudomonas aeruginosa PAO1 expressing LasI assessed as inhibition of GFP production at 50 to 300 uM after 24 hrs by fluorescence assay relative to control
Escherichia coli [21] = assay: Toxicity in Escherichia coli RP437 assessed as planktonic growth inhibition at 200 uM up to 8 hrs; assay type: organism-based; details: in vivo; method in brief: as §4
Pseudomonas aeruginosa [22] = assay: Inhibition of quorum sensing system in Pseudomonas aeruginosa PAO-JP2 assessed as reduction of elastase B production after 24 hrs by congo-red staining-based assay; method in brief: as §3
Pseudomonas aeruginosa [23] = assay: Antibacterial activity against Pseudomonas aeruginosa PAO1 expressing green fluorescence protein assessed as inhibition of biofilm formation measured as reduction in mean thickness of biofilm at 400 uM after 24 hrs by confocal laser scanning microscopic analysis relative to control; assay type: functional; details: PAO1, 24 h

Row | SMILES | Activity (SK-N-SH) | inhibition (Escherichia coli [1]) | inhibition (Escherichia coli [2]) | viability at 1 h, 400 µM [3] | Activity [4] | inhibition (Escherichia coli [5]) | inhibition (Pseudomonas aeruginosa [6]) | Activity (Pseudomonas aeruginosa [7]) | viability at 1 h, 400 µM [8] | inhibition at 400 µM (Pseudomonas aeruginosa [9]) | inhibition (Pseudomonas aeruginosa [10]) | inhibition [11] | inhibition (Escherichia coli [12]) | IC50 (Pseudomonas aeruginosa [13]) | viability at 1 h, 400 µM [14] | inhibition [15] | inhibition (Pseudomonas aeruginosa [16]) | Activity (Escherichia coli [17]) | inhibition [18] | Activity [19] | other results
1 | O=C1C=C2CCCCC(Br)=C2O1 | Non-toxic | Active | Active | 7% | inactive | Active | 80% | Non-toxic | 13% | 50% | Active | 69% | Active | 140 µM | 44% | Active | Active | Non-toxic | Active | inactive | 
2 | CC1=C(Br)/C(=C\Br)OC1=O | Toxic | Active | Active | < 2% | inactive | Active |  |  | < 2% |  |  |  | Active |  | 29% |  |  |  | Active |  | inhibition [20]: 46%; Activity (Escherichia coli [21]): Toxic
3 | O=C1C=C2CCCC(Br)=C2O1 | Non-toxic | Active | Active | 50% | inactive | Active | 80% | Non-toxic | 50% | 71% | Active | 78% | Active | 146 µM | 76% | Active | Active | Non-toxic | Active | inactive | inhibition (Pseudomonas aeruginosa [22]): Dose-dependent effect; inhibition at 400 µM (Pseudomonas aeruginosa [23]): 60%

Reference: ChEMBL document CHEMBL3112522, “Bicyclic brominated furanones: a new class of quorum sensing modulators that inhibit bacterial biofilm formation” (Bioorg Med Chem, 2014)
